Measurements reported in ChEMBL document CHEMBL1828568, “Novel imaging agents for β-amyloid plaque based on the N-benzoylindole core” (Bioorg Med Chem Lett, 2011).

Key:
Stomach [1] = experiment: Biodistribution in Kunming mouse stomach assessed per organ at 1 uCi, iv after 2 mins by gamma counting; assay type: ADME, organism-based; settings: in vivo
Method in brief: (§1)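 Radioiodinated tracers given intravenously to normal mice; organs taken at 2, 15, 30, 60, 120 and 240 min after injection. Uptake expressed as % ID/g, mean ± SD of 5 mice; stomach values carry a table footnote.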

Muscle tissue [2] = experiment: Biodistribution in Kunming mouse muscle at 1 uCi, iv after 120 mins by gamma counting; assay type: ADME, organism-based; settings: in vivo, 2 h
Method in brief: (§2)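 125I-labeled tracer given intravenously to normal mice. Organs and blood were sampled at 2, 15, 30, 60, 120 and 240 min after injection. Uptake is expressed as % ID/g, averaged over 5 mice ± SD.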

Liver [3] = experiment: Biodistribution in Kunming mouse liver at 1 uCi, iv after 15 mins by gamma counting; assay type: ADME, organism-based; settings: in vivo, 0.25 h; method in brief: as §2
Blood [4] = experiment: Biodistribution in Kunming mouse blood at 1 uCi, iv after 240 mins by gamma counting; assay type: ADME, organism-based; settings: in vivo, 4 h; method in brief: as §2
Heart [5] = experiment: Biodistribution in Kunming mouse heart at 1 uCi, iv after 240 mins by gamma counting; assay type: ADME, organism-based; settings: in vivo, 4 h; method in brief: as §2
Heart [6] = experiment: Biodistribution in Kunming mouse heart at 1 uCi, iv after 60 mins by gamma counting; assay type: ADME, organism-based; settings: in vivo, 1 h; method in brief: as §2
Brain [7] = experiment: Biodistribution in Kunming mouse brain at 1 uCi, iv after 60 mins by gamma counting; assay type: ADME, organism-based; settings: in vivo, 1 h; method in brief: as §2
Blood [8] = experiment: Biodistribution in Kunming mouse blood at 1 uCi, iv after 120 mins by gamma counting; assay type: ADME, organism-based; settings: in vivo, 2 h; method in brief: as §2
Heart [9] = experiment: Biodistribution in Kunming mouse heart at 1 uCi, iv after 2 mins by gamma counting; assay type: ADME, organism-based; settings: in vivo; method in brief: as §2
Blood [10] = experiment: Biodistribution in Kunming mouse blood at 1 uCi, iv after 15 mins by gamma counting; assay type: ADME, organism-based; settings: in vivo, 0.25 h; method in brief: as §2
Lung [11] = experiment: Biodistribution in Kunming mouse lung at 1 uCi, iv after 60 mins by gamma counting; assay type: ADME, organism-based; settings: in vivo, 1 h; method in brief: as §2
Kidney [12] = experiment: Biodistribution in Kunming mouse kidney at 1 uCi, iv after 2 mins by gamma counting; assay type: ADME, organism-based; settings: in vivo; method in brief: as §2
Lung [13] = experiment: Biodistribution in Kunming mouse lung at 1 uCi, iv after 30 mins by gamma counting; assay type: ADME, organism-based; settings: in vivo, 0.5 h; method in brief: as §2
Lung [14] = experiment: Biodistribution in Kunming mouse lung at 1 uCi, iv after 15 mins by gamma counting; assay type: ADME, organism-based; settings: in vivo, 0.25 h; method in brief: as §2
Spleen [15] = experiment: Biodistribution in Kunming mouse spleen at 1 uCi, iv after 2 mins by gamma counting; assay type: ADME, organism-based; settings: in vivo; method in brief: as §2
Stomach [16] = experiment: Biodistribution in Kunming mouse stomach assessed per organ at 1 uCi, iv after 120 mins by gamma counting; assay type: ADME, organism-based; settings: in vivo, 2 h; method in brief: as §1
Muscle tissue [17] = experiment: Biodistribution in Kunming mouse muscle at 1 uCi, iv after 240 mins by gamma counting; assay type: ADME, organism-based; settings: in vivo, 4 h; method in brief: as §2
Muscle tissue [18] = experiment: Biodistribution in Kunming mouse muscle at 1 uCi, iv after 2 mins by gamma counting; assay type: ADME, organism-based; settings: in vivo; method in brief: as §2
Stomach [19] = experiment: Biodistribution in Kunming mouse stomach assessed per organ at 1 uCi, iv after 60 mins by gamma counting; assay type: ADME, organism-based; settings: in vivo, 1 h; method in brief: as §1
Blood [20] = experiment: Biodistribution in Kunming mouse blood at 1 uCi, iv after 30 mins by gamma counting; assay type: ADME, organism-based; settings: in vivo, 0.5 h; method in brief: as §2
Spleen [21] = experiment: Biodistribution in Kunming mouse spleen at 1 uCi, iv after 60 mins by gamma counting; assay type: ADME, organism-based; settings: in vivo, 1 h; method in brief: as §1
Spleen [22] = experiment: Biodistribution in Kunming mouse spleen at 1 uCi, iv after 30 mins by gamma counting; assay type: ADME, organism-based; settings: in vivo, 0.5 h; method in brief: as §2
Liver [23] = experiment: Biodistribution in Kunming mouse liver at 1 uCi, iv after 2 mins by gamma counting; assay type: ADME, organism-based; settings: in vivo; method in brief: as §2
Brain [24] = experiment: Biodistribution in Kunming mouse brain at 1 uCi, iv after 2 mins by gamma counting; assay type: ADME, organism-based; settings: in vivo; method in brief: as §2
Stomach [25] = experiment: Biodistribution in Kunming mouse stomach assessed per organ at 1 uCi, iv after 15 mins by gamma counting; assay type: ADME, organism-based; settings: in vivo, 0.25 h; method in brief: as §1
Brain [26] = experiment: Biodistribution in Kunming mouse brain at 1 uCi, iv after 120 mins by gamma counting; assay type: ADME, organism-based; settings: in vivo, 2 h; method in brief: as §2
Muscle tissue [27] = experiment: Biodistribution in Kunming mouse muscle at 1 uCi, iv after 15 mins by gamma counting; assay type: ADME, organism-based; settings: in vivo, 0.25 h; method in brief: as §2
[28] = Octanol-phosphate buffer partition coefficient, log D of the compound at pH 7.4; assay type: physicochemical
Method in brief: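 Radioiodinated tracer partitioned between n-octanol and PBS at pH 7.4; log D reported as mean ± SD.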

Heart [29] = experiment: Biodistribution in Kunming mouse heart at 1 uCi, iv after 30 mins by gamma counting; assay type: ADME, organism-based; settings: in vivo, 0.5 h; method in brief: as §2
Spleen [30] = experiment: Biodistribution in Kunming mouse spleen at 1 uCi, iv after 15 mins by gamma counting; assay type: ADME, organism-based; settings: in vivo, 0.25 h; method in brief: as §2
Kidney [31] = experiment: Biodistribution in Kunming mouse kidney at 1 uCi, iv after 60 mins by gamma counting; assay type: ADME, organism-based; settings: in vivo, 1 h; method in brief: as §2
Blood [32] = experiment: Biodistribution in Kunming mouse blood at 1 uCi, iv after 60 mins by gamma counting; assay type: ADME, organism-based; settings: in vivo, 1 h; method in brief: as §2
Lung [33] = experiment: Biodistribution in Kunming mouse lung at 1 uCi, iv after 2 mins by gamma counting; assay type: ADME, organism-based; settings: in vivo; method in brief: as §2
Blood [34] = experiment: Biodistribution in Kunming mouse blood at 1 uCi, iv after 2 mins by gamma counting; assay type: ADME, organism-based; settings: in vivo; method in brief: as §2
Heart [35] = experiment: Biodistribution in Kunming mouse heart at 1 uCi, iv after 120 mins by gamma counting; assay type: ADME, organism-based; settings: in vivo, 2 h; method in brief: as §2
Liver [36] = experiment: Biodistribution in Kunming mouse liver at 1 uCi, iv after 60 mins by gamma counting; assay type: ADME, organism-based; settings: in vivo, 1 h; method in brief: as §2
Kidney [37] = experiment: Biodistribution in Kunming mouse kidney at 1 uCi, iv after 240 mins by gamma counting; assay type: ADME, organism-based; settings: in vivo, 4 h; method in brief: as §2
Liver [38] = experiment: Biodistribution in Kunming mouse liver at 1 uCi, iv after 240 mins by gamma counting; assay type: ADME, organism-based; settings: in vivo, 4 h; method in brief: as §2
Brain [39] = experiment: Biodistribution in Kunming mouse brain at 1 uCi, iv after 240 mins by gamma counting; assay type: ADME, organism-based; settings: in vivo, 4 h; method in brief: as §2
Heart [40] = experiment: Biodistribution in Kunming mouse heart at 1 uCi, iv after 15 mins by gamma counting; assay type: ADME, organism-based; settings: in vivo, 0.25 h; method in brief: as §2
Spleen [41] = experiment: Biodistribution in Kunming mouse spleen at 1 uCi, iv after 120 mins by gamma counting; assay type: ADME, organism-based; settings: in vivo, 2 h; method in brief: as §2
Liver [42] = experiment: Biodistribution in Kunming mouse liver at 1 uCi, iv after 30 mins by gamma counting; assay type: ADME, organism-based; settings: in vivo, 0.5 h; method in brief: as §2
Spleen [43] = experiment: Biodistribution in Kunming mouse spleen at 1 uCi, iv after 240 mins by gamma counting; assay type: ADME, organism-based; settings: in vivo, 4 h; method in brief: as §2
Kidney [44] = experiment: Biodistribution in Kunming mouse kidney at 1 uCi, iv after 30 mins by gamma counting; assay type: ADME, organism-based; settings: in vivo, 0.5 h; method in brief: as §2
Kidney [45] = experiment: Biodistribution in Kunming mouse kidney at 1 uCi, iv after 15 mins by gamma counting; assay type: ADME, organism-based; settings: in vivo, 0.25 h; method in brief: as §2
Lung [46] = experiment: Biodistribution in Kunming mouse lung at 1 uCi, iv after 120 mins by gamma counting; assay type: ADME, organism-based; settings: in vivo, 2 h; method in brief: as §2
Muscle tissue [47] = experiment: Biodistribution in Kunming mouse muscle at 1 uCi, iv after 30 mins by gamma counting; assay type: ADME, organism-based; settings: in vivo, 0.5 h; method in brief: as §2
Brain [48] = experiment: Biodistribution in Kunming mouse brain at 1 uCi, iv after 30 mins by gamma counting; assay type: ADME, organism-based; settings: in vivo, 0.5 h; method in brief: as §2
Muscle tissue [49] = experiment: Biodistribution in Kunming mouse muscle at 1 uCi, iv after 60 mins by gamma counting; assay type: ADME, organism-based; settings: in vivo, 1 h; method in brief: as §2
Brain [50] = experiment: Biodistribution in Kunming mouse brain at 1 uCi, iv after 15 mins by gamma counting; assay type: ADME, organism-based; settings: in vivo, 0.25 h; method in brief: as §2
Lung [51] = experiment: Biodistribution in Kunming mouse lung at 1 uCi, iv after 240 mins by gamma counting; assay type: ADME, organism-based; settings: in vivo, 4 h; method in brief: as §2
Liver [52] = experiment: Biodistribution in Kunming mouse liver at 1 uCi, iv after 120 mins by gamma counting; assay type: ADME, organism-based; settings: in vivo, 2 h; method in brief: as §2
Kidney [53] = experiment: Biodistribution in Kunming mouse kidney at 1 uCi, iv after 120 mins by gamma counting; assay type: ADME, organism-based; settings: in vivo, 2 h; method in brief: as §2
Stomach [54] = experiment: Biodistribution in Kunming mouse stomach assessed per organ at 1 uCi, iv after 240 mins by gamma counting; assay type: ADME, organism-based; settings: in vivo, 4 h; method in brief: as §1
Stomach [55] = experiment: Biodistribution in Kunming mouse stomach assessed per organ at 1 uCi, iv after 30 mins by gamma counting; assay type: ADME, organism-based; settings: in vivo, 0.5 h; method in brief: as §1

O=C(/C=C/c1ccccc1)n1ccc2cc([125I])ccc21
Drug uptake (Stomach [1]): 1.09 %ID
Drug uptake (Muscle tissue [2]): 0.84 % ID/g
Drug uptake (Liver [3]): 7.73 % ID/g
Drug uptake (Blood [4]): 1.07 % ID/g
Drug uptake (Heart [5]): 0.61 % ID/g
Drug uptake (Heart [6]): 1.53 % ID/g
Drug uptake (Brain [7]): 0.77 % ID/g
Drug uptake (Blood [8]): 1.61 % ID/g
Drug uptake (Heart [9]): 10.72 % ID/g
Drug uptake (Blood [10]): 3.91 % ID/g
Drug uptake (Lung [11]): 2.66 % ID/g
Drug uptake (Kidney [12]): 11.22 % ID/g
Drug uptake (Lung [13]): 4.88 % ID/g
Drug uptake (Lung [14]): 6.73 % ID/g
Drug uptake (Spleen [15]): 4.08 % ID/g
Drug uptake (Stomach [16]): 2.29 %ID
Drug uptake (Muscle tissue [17]): 0.19 % ID/g
Drug uptake (Muscle tissue [18]): 3.97 % ID/g
Drug uptake (Stomach [19]): 2.08 %ID
Drug uptake (Blood [20]): 3.75 % ID/g
Drug uptake (Spleen [21]): 1.85 % ID/g
Drug uptake (Spleen [22]): 1.71 % ID/g
Drug uptake (Liver [23]): 15.89 % ID/g
Drug uptake (Brain [24]): 2 % ID/g
Drug uptake (Stomach [25]): 1.52 %ID
Drug uptake (Brain [26]): 0.33 % ID/g
Drug uptake (Muscle tissue [27]): 2.47 % ID/g
logD [28]: 2.53
Drug uptake (Heart [29]): 2.07 % ID/g
Drug uptake (Spleen [30]): 2.44 % ID/g
Drug uptake (Kidney [31]): 6.14 % ID/g
Drug uptake (Blood [32]): 2.88 % ID/g
Drug uptake (Lung [33]): 14.5 % ID/g
Drug uptake (Blood [34]): 14.13 % ID/g
Drug uptake (Heart [35]): 0.99 % ID/g
Drug uptake (Liver [36]): 4.09 % ID/g
Drug uptake (Kidney [37]): 2.22 % ID/g
Drug uptake (Liver [38]): 2.23 % ID/g
Drug uptake (Brain [39]): 0.17 % ID/g
Drug uptake (Heart [40]): 2.9 % ID/g
Drug uptake (Spleen [41]): 0.63 % ID/g
Drug uptake (Liver [42]): 6.48 % ID/g
Drug uptake (Spleen [43]): 0.59 % ID/g
Drug uptake (Kidney [44]): 10.16 % ID/g
Drug uptake (Kidney [45]): 9.68 % ID/g
Drug uptake (Lung [46]): 2.1 % ID/g
Drug uptake (Muscle tissue [47]): 2.06 % ID/g
Drug uptake (Brain [48]): 1.57 % ID/g
Drug uptake (Muscle tissue [49]): 1.06 % ID/g
Drug uptake (Brain [50]): 1.98 % ID/g
Drug uptake (Lung [51]): 1.27 % ID/g
Drug uptake (Liver [52]): 4.86 % ID/g
Drug uptake (Kidney [53]): 3.54 % ID/g
Drug uptake (Stomach [54]): 1.3 %ID
Drug uptake (Stomach [55]): 1.72 %ID
